# Columns and labels:
# Type in all cases: functional
# [1] = system: Aspergillus niger; assay: Antifungal activity against Aspergillus niger MTCC 8184 after 7 days by tube dilution method
# In short: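 Tube (serial) dilution MIC in Sabouraud dextrose broth I.P., 25 °C for 7 days. Results are recorded as MIC and reported as pMIC in mM.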
# [2] = system: A549; assay: Growth inhibition of human A549 cells at 50 uM after 48 hrs by MTT assay; settings: A549, 48 h, read-out: GI
# In short: (§1)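 Cells from ECACC are kept in RPMI-1640 with 10% FCS and 1% penicillin at 37 °C in 5% CO2. They are seeded at 3×10^3 cells/well and dosed after 24 h from filter-sterilized DMSO stocks, then treated for 48 h. MTT (2.5 mg/mL in PBS) is added, formazan is dissolved in DMSO, and A570 is read. Viability is given as % of untreated.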
# [3] = system: HCT-116; assay: Growth inhibition of human HCT116 cells at 50 uM after 48 hrs by MTT assay; settings: HCT-116, 48 h, read-out: GI; in short: as §1
# [4] = system: HCT-116; assay: Growth inhibition of human HCT116 cells at 10 uM after 48 hrs by MTT assay; settings: HCT-116, 48 h, read-out: GI; in short: as §1
# [5] = system: MCF7; assay: Growth inhibition of human MCF7 cells at 10 uM after 48 hrs by MTT assay; settings: MCF7, 48 h, read-out: GI; in short: as §1
# [6] = system: MCF7; assay: Growth inhibition of human MCF7 cells at 50 uM after 48 hrs by MTT assay; settings: MCF7, 48 h, read-out: GI; in short: as §1
# [7] = system: A549; assay: Growth inhibition of human A549 cells at 10 uM after 48 hrs by MTT assay; settings: A549, 48 h, read-out: GI; in short: as §1
# [8] = system: PC-3; assay: Growth inhibition of human PC3 cells at 50 uM after 48 hrs by MTT assay; settings: PC-3, 48 h, read-out: GI; in short: as §1
# [9] = system: Candida albicans; assay: Antifungal activity against Candida albicans MTCC 227 after 48 hrs by tube dilution method
# [10] = system: PC-3; assay: Growth inhibition of human PC3 cells at 10 uM after 48 hrs by MTT assay; settings: PC-3, 48 h, read-out: GI; in short: as §1
# [11] = system: Escherichia coli; assay: Antibacterial activity against Escherichia coli MTCC 1652 after 24 hrs by tube dilution method
# [12] = system: Staphylococcus aureus; assay: Antibacterial activity against Staphylococcus aureus MTCC 2901 after 24 hrs by tube dilution method
# [13] = system: Bacillus subtilis; assay: Antibacterial activity against Bacillus subtilis MTCC 2063 after 24 hrs by tube dilution method
Compound,-logMIC [1],inhibition of growth at 50 µM [2] [%],inhibition of growth at 50 µM [3] [%],inhibition of growth at 10 µM [4] [%],inhibition of growth at 10 µM [5] [%],inhibition of growth at 50 µM [6] [%],inhibition of growth at 10 µM [7] [%],inhibition of growth at 50 µM [8] [%],-logMIC [9],inhibition of growth at 10 µM [10] [%],-logMIC [11],-logMIC [12],-logMIC [13]
Cc1ccc(C2N=C(c3ccc(Cl)cc3)Oc3ccc4ccccc4c32)cc1 (stereo unspecified),1.49,28,6,3,21,37,16,13,1.79,8,0.88,1.49,1.79
Cc1ccc(C2=NC(c3ccc(C)cc3)c3c(ccc4ccccc34)O2)cc1 (stereo unspecified),1.46,36,24,19,30,37,17,5,1.76,1,1.46,1.46,2.07
OC(Cn1cncn1)(Cn1cncn1)c1ccc(F)cc1F [FLUCONAZOLE],2.64,,,,,,,,2.64,,,,
Brc1ccc(C2=NC(c3ccccc3)c3c(ccc4ccccc34)O2)cc1 (stereo unspecified),1.52,40,29,6,27,39,23,11,1.82,4,1.52,1.52,1.82
Clc1ccc(C2=NC(c3ccccc3)c3c(ccc4ccccc34)O2)cc1 (stereo unspecified),1.47,38,29,3,27,39,17,19,1.77,9,2.37,1.77,1.77
c1ccc(C2=NC(c3ccccc3)c3c(ccc4ccccc34)O2)cc1 (stereo unspecified),1.43,36,22,5,26,37,19,16,1.73,1,2.33,1.43,2.03
Cc1ccc(C2N=C(c3ccc(F)cc3)Oc3ccc4ccccc4c32)cc1 (stereo unspecified),1.47,44,23,18,20,44,16,19,1.77,5,2.07,1.47,2.07
Cc1ccc(C2N=C(c3ccccc3)Oc3ccc4ccccc4c32)cc1 (stereo unspecified),1.45,37,8,2,17,32,17,3,1.75,1,2.35,1.45,1.75
O=C(O)c1cn(C2CC2)c2cc(N3CCNCC3)c(F)cc2c1=O [CIPROFLOXACIN],,,,,,,,,,,2.61,2.61,2.61

# Source: ChEMBL document CHEMBL2086288, “Synthesis, antimicrobial and cytotoxicity study of 1,3-disubstituted-1H-naphtho[1,2-e][1,3]oxazines” (2012)
